# Source: ChEMBL document CHEMBL1148952, “A new ene-triyne antibiotic from the fungus Baeospora myosura” (2004)
# Active and inactive are the calls of the source. The rule behind the calls is not given here.
# Legend:
# Staphylococcus aureus [1] = assay: Antimicrobial activity against methicillin-sensitive Staphylococcus aureus after 20 hrs; format: functional
# In short: (§1)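 Broth MIC determination in cation-adjusted Mueller-Hinton broth, inoculum 10^5 cfu/mL, incubated 35 °C for 20 h.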
# Staphylococcus aureus [2] = assay: Antimicrobial activity against methicillin-sensitive Staphylococcus aureus after 20 hrs in presence of 50% serum; format: functional
# Staphylococcus aureus [3] = assay: Antimicrobial activity against methicillin-resistant Staphylococcus aureus after 20 hrs; format: functional; in short: as §1
# Staphylococcus aureus [4] = assay: Antimicrobial activity against methicillin-resistant coagulase negative Staphylococcus aureus after 20 hrs; format: functional; in short: as §1
# Enterococcus faecalis = assay: Antimicrobial activity against vancomycin-sensitive Enterococcus faecalis after 20 hrs; format: functional
# In short: (§2)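 Broth MIC in cation-adjusted Mueller-Hinton broth. Inoculum 10^5 cfu/mL, incubated 35 °C for 20 h. Test material was held as a DMSO stock, with concentration set by UV absorbance at 325 nm of a MeOH dilution (ε = 2 × 10^4 M-1 cm-1).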
# Enterococcus faecium = assay: Antimicrobial activity against vancomycin-resistant Enterococcus faecium after 20 hrs; format: functional; in short: as §1
# Streptococcus pneumoniae [5] = assay: Antimicrobial activity against Streptococcus pneumoniae after 20 hrs; format: functional
# In short: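 MIC by broth dilution in cation-adjusted Mueller-Hinton broth with 2.5% lysed horse blood. Inoculum 10^5 cfu/mL, 35 °C for 20 h. DMSO stock quantified by UV absorbance at 325 nm.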
# Streptococcus pneumoniae [6] = assay: Antimicrobial activity against penicillin-resistant Streptococcus pneumoniae after 20 hrs; format: functional
# In short: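 Broth MIC determination in cation-adjusted Mueller-Hinton broth supplemented with 2.5% lysed horse blood, inoculum 10^5 cfu/mL, incubated 35 °C for 20 h.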
# Streptococcus pyogenes = assay: Antimicrobial activity against Streptococcus pyogenes after 20 hrs; format: functional
# Priestia megaterium = assay: Antimicrobial activity against Bacillus megaterium after 20 hrs; format: functional; in short: as §2
# Haemophilus influenzae = assay: Antimicrobial activity against Haemophilus influenzae after 20 hrs; format: functional
# In short: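 Haemophilus Test medium broth MIC. Inoculum 10^5 cfu/mL, incubated 35 °C for 20 h. Compound supplied from a DMSO stock quantified by UV absorbance at 325 nm.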
# Escherichia coli = assay: Antimicrobial activity against Escherichia coli after 20 hrs; format: functional; in short: as §2
# Pseudomonas aeruginosa = assay: Antimicrobial activity against Pseudomonas aeruginosa after 20 hrs; format: functional; in short: as §2
# Klebsiella pneumoniae = assay: Antimicrobial activity against Klebsiella pneumoniae after 20 hrs; format: functional; in short: as §2
# Candida albicans = assay: Antimicrobial activity against Candida albicans after 24 hrs; format: functional
# In short: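 Yeast MIC in RPMI 1640. Inoculum 10^3 cfu/mL, incubated 35 °C for 24 h. Compound supplied from a DMSO stock quantified by UV absorbance at 325 nm.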
# [7] = tested on: coagulase-negative Staphylococcus; assay: Antimicrobial activity against methicillin-resistant coagulase negative Staphylococcus after 20 hrs
Compound,Activity (Staphylococcus aureus [1]),Activity (Staphylococcus aureus [2]),Activity (Staphylococcus aureus [3]),Activity (Staphylococcus aureus [4]),MIC (Staphylococcus aureus [1]) [µg/mL],MIC (Staphylococcus aureus [2]) [µg/mL],MIC (Staphylococcus aureus [3]) [µg/mL],MIC (Enterococcus faecalis) [µg/mL],MIC (Enterococcus faecium) [µg/mL],MIC (Streptococcus pneumoniae [5]) [µg/mL],MIC (Streptococcus pneumoniae [6]) [µg/mL],MIC (Streptococcus pyogenes) [µg/mL],MIC (Priestia megaterium) [µg/mL],MIC (Haemophilus influenzae) [µg/mL],MIC (Escherichia coli) [µg/mL],MIC (Pseudomonas aeruginosa) [µg/mL],MIC (Klebsiella pneumoniae) [µg/mL],MIC (Candida albicans) [µg/mL],MIC [7] [µg/mL]
CC(=O)Nc1ccc(C(=O)O)cc1,inactive,inactive,inactive,inactive,–,–,–,–,–,–,–,–,–,–,–,–,–,–,–
C#CC#CC#C/C=C/C(=O)Nc1ccc(C(=O)O)cc1,–,–,–,–,0.0005,16,0.001,0.12,0.015,8,16,0.008,4,0.5,32,> 32,> 32,> 32,0.0005
CCCCCCCCC(=O)Nc1ccc(C(=O)O)cc1,inactive,inactive,inactive,inactive,–,–,–,–,–,–,–,–,–,–,–,–,–,–,–
